Substitutions are numbered along the chain they refer to.
Key:
Assay in all cases: two-electrode voltage clamp, Xenopus oocytes
Format in all cases: cell-based
[1] = biological target: T1, 5-HT3AB receptor (Homo sapiens, UniProt O95264+P46098, O95264:E122Q/P46098:E124Q)
T1 sequence (P46098 24-478 E124Q): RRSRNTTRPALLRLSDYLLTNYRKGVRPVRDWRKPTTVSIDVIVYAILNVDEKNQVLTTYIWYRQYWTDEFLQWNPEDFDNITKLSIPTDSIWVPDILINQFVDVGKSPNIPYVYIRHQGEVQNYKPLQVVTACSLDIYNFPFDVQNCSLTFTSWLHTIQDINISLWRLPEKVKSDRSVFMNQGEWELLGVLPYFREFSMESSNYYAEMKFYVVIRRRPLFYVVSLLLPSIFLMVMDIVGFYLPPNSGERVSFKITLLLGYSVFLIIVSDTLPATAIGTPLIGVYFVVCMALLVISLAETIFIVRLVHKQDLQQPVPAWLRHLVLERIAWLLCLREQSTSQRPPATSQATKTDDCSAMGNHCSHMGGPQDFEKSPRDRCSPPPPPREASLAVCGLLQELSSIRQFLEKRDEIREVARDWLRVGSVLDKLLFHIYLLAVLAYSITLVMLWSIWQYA
T1 sequence (O95264 22-441 E122Q): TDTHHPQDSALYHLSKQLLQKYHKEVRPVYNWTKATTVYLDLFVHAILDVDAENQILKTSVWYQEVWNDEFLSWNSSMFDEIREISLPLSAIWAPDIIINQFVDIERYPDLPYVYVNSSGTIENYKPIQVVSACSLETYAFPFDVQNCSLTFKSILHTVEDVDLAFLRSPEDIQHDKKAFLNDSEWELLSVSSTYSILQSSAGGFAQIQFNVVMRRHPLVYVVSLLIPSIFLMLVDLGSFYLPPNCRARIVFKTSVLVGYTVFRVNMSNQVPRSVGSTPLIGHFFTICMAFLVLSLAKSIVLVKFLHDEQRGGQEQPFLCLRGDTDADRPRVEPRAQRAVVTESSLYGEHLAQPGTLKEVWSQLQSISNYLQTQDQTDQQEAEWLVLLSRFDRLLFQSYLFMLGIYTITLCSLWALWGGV
Procedure, shortened: (§1)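 Human 5-HT3A and 5-HT3B subunits with point mutations were used. Defolliculated stage V–VI Xenopus oocytes were injected with 5–25 ng mRNA and incubated 24–72 h at 18 °C. Recordings were at 22–25 °C, holding at −60 mV. Agonist in Ca2+-free ND96 (pH 7.5) was applied for 15 s, then washed 116 s.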

[2] = biological target: T2, 5-HT3A receptor (homomeric) (Homo sapiens, UniProt P46098, Y148A)
T2 sequence (P46098 24-478 Y148A): T1 sequence (P46098 24-478 E124Q) with Q101E, Y125A

[3] = biological target: T3, 5-HT3AB receptor (Homo sapiens, UniProt O95264+P46098, P46098:E124Q)
T3 sequence (P46098 24-478 E124Q): T1 sequence (P46098 24-478 E124Q)
T3 sequence (O95264 22-441): T1 sequence (O95264 22-441 E122Q) with Q101E
Procedure, shortened: as §1

[4] = biological target: T4, 5-HT3AB receptor (Homo sapiens, UniProt O95264+P46098, P46098:Y148A)
T4 sequence (P46098 24-478 Y148A): T1 sequence (P46098 24-478 E124Q) with Q101E, Y125A
T4 sequence (O95264 22-441): T1 sequence (O95264 22-441 E122Q) with Q101E
Procedure, shortened: as §1

[5] = biological target: T5, 5-HT3AB receptor (Homo sapiens, UniProt O95264+P46098, O95264:E122A)
T5 sequence (P46098 24-478): T1 sequence (P46098 24-478 E124Q) with Q101E
T5 sequence (O95264 22-441 E122A): T1 sequence (O95264 22-441 E122Q) with Q101A
Procedure, shortened: as §1

[6] = biological target: T6, 5-HT3AB receptor (Homo sapiens, UniProt O95264+P46098, O95264:E122Q/O95264:Y146A)
T6 sequence (P46098 24-478): T1 sequence (P46098 24-478 E124Q) with Q101E
T6 sequence (O95264 22-441 E122Q/Y146A): T1 sequence (O95264 22-441 E122Q) with Y125A
Procedure, shortened: as §1

[7] = biological target: T7, 5-HT3AB receptor (Homo sapiens, UniProt O95264+P46098, O95264:E122Q)
T7 sequence (P46098 24-478): T1 sequence (P46098 24-478 E124Q) with Q101E
T7 sequence (O95264 22-441 E122Q): T1 sequence (O95264 22-441 E122Q)
Procedure, shortened: as §1

[8] = biological target: T8, 5-HT3AB receptor (Homo sapiens, UniProt O95264+P46098, O95264:Y146A)
T8 sequence (P46098 24-478): T1 sequence (P46098 24-478 E124Q) with Q101E
T8 sequence (O95264 22-441 Y146A): T1 sequence (O95264 22-441 E122Q) with Q101E, Y125A
Procedure, shortened: as §1

N=C(N)NC(=N)Nc1cccc(Cl)c1 [mCPBG]
EC50 [1]: 2.4 ± 0.4 µM
EC50 [2]: 24.7 ± 0.9 µM
EC50 [3]: 3 ± 0.7 µM
EC50 [4]: 11.2 ± 0.6 µM
EC50 [5]: 2.4 ± 0.1 µM
EC50 [6]: 3.5 ± 0.1 µM
EC50 [7]: 2.3 ± 0.1 µM
EC50 [8]: 4.3 ± 0.3 µM

Reference: PMC4312754 (Neuropharmacology, 2014)
